Screening results: PubChem BioAssay, several laboratories
Most compounds without a hit are left out; they make up all but 1.8% or so of the library.
NSD2 HMT inh: blocks human histone methyltransferase NSD2; O96028; NSD2 peptide methylation, AlphaScreen, 120 min; inhibition, % at 12.5 µM; 310,000 tested, 0.54% active; AID 743445; in the data active = inhibition above about 50%
TDP2 inh: TDP2 (human) inhibition, absorbance primary screen; 370,000 tested, 0.34% active; recombinant TDP2, T5PNP hydrolysis, p-nitrophenol absorbance 415 nm; inhibition, % at 12.8 µM; O95551;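 active = inhibition above the mean of all tested compounds plus 3 SD, set per campaign, cut at about 25% in these data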;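 also: 0% = DMSO with enzyme and 100% = buffer with substrate but no TDP2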
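Evaluation: % inhibition relative to enzyme-containing and enzyme-free wells. Material: recombinant human TDP2. Benchmarks: enzyme-free and DMSO wells. Timing: enzyme reaction with compound for 2 h at 37 °C. Compound dosing: 12.8 µM only. Measured by: p-Nitrophenol epi absorbance. Reagent: T5PNP substrate at 5 mM, a TopII-DNA adduct mimic. Replication: single well per compound.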
MBD2 inh: inhibitors of human MBD2 binding to methylated oligonucleotide; inhibition, % at 4.4 µM; AID 686964; 370,000 tested, 0.31% active; TR-FRET; Q9UBB5; in the data active = inhibition above about 13%
Target sequence (Q9UBB5 whole entry, looked up): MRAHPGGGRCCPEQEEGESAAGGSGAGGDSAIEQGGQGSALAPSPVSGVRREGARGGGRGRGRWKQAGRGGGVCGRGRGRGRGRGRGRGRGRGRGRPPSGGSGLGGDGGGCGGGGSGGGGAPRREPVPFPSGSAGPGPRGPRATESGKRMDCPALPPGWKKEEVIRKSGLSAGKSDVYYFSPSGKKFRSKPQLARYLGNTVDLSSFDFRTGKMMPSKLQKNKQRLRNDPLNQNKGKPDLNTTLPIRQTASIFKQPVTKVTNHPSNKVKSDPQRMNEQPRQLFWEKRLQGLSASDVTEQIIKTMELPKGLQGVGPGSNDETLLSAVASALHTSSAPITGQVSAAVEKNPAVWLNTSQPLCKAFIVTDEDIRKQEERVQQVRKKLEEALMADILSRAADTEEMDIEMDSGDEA
LEDGF integ inh: blocks HIV-1 LEDGF/p75-dependent DNA integration; TR-FRET IN-LEDGF/p75 DNA integration, Eu/Cy5; inhibition, % at 3.7 µM; 370,000 tested, 0.64% active; AID 743269;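 active = inhibition above the screen-wide mean plus 3 SD, cut at about 13% in these data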;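 also: signal is the Cy5 over europium emission ratio at 671 and 618 nm; 0% = plate median of compound wells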
UHRF1 binding: human UHRF1 methylated DNA binding inhibitors. Q96T88. UHRF1 binding to methylated oligo, TR-FRET. inhibition, % at 4.4 µM. 370,000 tested, 0.75% active; in the data active = inhibition above about 21%;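 also: UHRF1 SRA domain binding a hemimethylated CpG hairpin DNA probe; 0% = median of test compound wells and 100% = reference inhibitor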
CASP6 VEID inh: caspase-6 (human) enzyme inhibition. P55212. purified caspase-6, Z-VEID-R110 cleavage fluorescence. inhibition, % at 12.5 µM. 350,000 tested, 0.53% active. AID 686996;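 active = mean inhibition across replicates at least about 35%, with every replicate also reaching that limit, limit read from the data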;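 also: 0% = median of neutral control wells and 100% = no fluorescence left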
IN multimer up: counter-screen for LEDGF/p75 integration inhibitors: HIV-1 integrase multimerization activators; shares compounds with LEDGF integ inh; TR-FRET HIV-1 integrase multimerization, biochemical; activation, % at 7.7 µM; 2,000 tested, 17% active; AID 1053131; in the data active = activation above about 8.9%
TRFRET interf: counter-screen for LEDGF/p75 integration inhibitors: TR-FRET optical interference. shares compounds with LEDGF integ inh. TR-FRET optical interference counterscreen, HIV-1 IN multimerization. inhibition, % at 7.7 µM. 2,000 tested, under 10 active. AID 1053135;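 active = inhibition above the mean over all tested compounds plus 3 SD, which no compound reached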;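 also: 0% = integrase with antibodies and DMSO and 100% = antibodies without integrase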
IN-LEDGF confirm: confirmation of HIV-1 LEDGF/p75-dependent integration inhibitors | shares compounds with LEDGF integ inh | TR-FRET LEDGF/p75-dependent HIV-1 integration, biochemical | inhibition, % at 3.7 µM | 2,000 tested, 36% active; in the data active = inhibition above about 14%
* = called active by the depositor; . = no result shown.

SMILES	NSD2 HMT inh	TDP2 inh	MBD2 inh	LEDGF integ inh	UHRF1 binding	CASP6 VEID inh	IN multimer up	TRFRET interf	IN-LEDGF confirm
O=C(C[C@H]1CC[C@@H]2[C@H](COC[C@@H](O)CN2C(=O)c2ccccn2)O1)NC1CCC1	.	.	.	.	.	-3	.	.	.
O=C(NCCc1ccccc1)C(=O)NCC1CCCO1 (stereo not drawn)	-2	-11	8	84*	2	1	-1	5	-6
CCn1c(SCC(=O)Nc2cc(C)on2)nnc1-c1ccc(S(=O)(=O)N2CCN(C)CC2)cc1	-3	13	-2	18*	0	.	0	2	-1
CCOC(=O)c1c(N)sc(=S)c2c1CCC2	16	-1	4	34*	16	.	1	-3	32*
CCC(=O)N(C)C[C@H]1Oc2cc(-c3ccc(C#N)cc3)ccc2S(=O)(=O)N([C@@H](C)CO)C[C@H]1C	.	.	.	.	.	-1	.	.	.
CCCCOc1ccc(C(=O)N/C(=C\c2cccc([N+](=O)[O-])c2)C(=O)OCCC)cc1	-1	6	-4	-4	4	.	.	.	.
Cc1ccc(/C=C2\SC(=S)N(C3CCS(=O)(=O)C3)C2=O)o1 (stereo not drawn)	14	-3	-4	24*	17	34	1	-7	6
Cc1ccc(CNc2oc(-c3cccs3)nc2C#N)cc1	0	-22	-2	21*	-2	.	1	-7	2
Cc1noc(C)c1NC(=O)N[C@H]1CC[C@@H](CC(=O)N2CCCCC2)O[C@@H]1CO	.	.	.	.	.	1	.	.	.
CC(=O)N1CCN(c2ccc(N)cc2)CC1	.	24	5	26*	14	36*	0	0	-1
CCCN=C1CC(C)(C)CC(=O)/C1=C(/O)CCC	-3	1	2	2	2	2	.	.	.
COc1cc(CNc2ncnc3c2ncn3[C@H]2CN(Cc3cccc(C(F)(F)F)c3)C[C@@H](CO)O2)cc(OC)c1OC	2	-9	-3	5	2	3	.	.	.
O=C(Nc1cccc(Cl)c1N1CCOCC1)c1cccs1	.	3	-2	5	-2	1	.	.	.
CCCN(CCC)CCNC(=O)c1cc2c(-c3ccc(Cl)cc3)nn(C)c2s1	3	1	12	-2	-7	-12	.	.	.
O=C(COC(=O)C1CCN(S(=O)(=O)c2ccc3c(c2)OCCO3)CC1)NC1CCS(=O)(=O)C1 (stereo not drawn)	-3	-3	1	81*	1	-3	0	1	1
COc1ccccc1CNC(=O)C[C@@H]1CC[C@@H]2[C@H](COC[C@H](O)CN2C(=O)Nc2ccc(C(F)(F)F)cc2)O1	.	.	.	.	.	0	.	.	.
Nc1nc(COC(=O)C2CC(=O)N(Cc3ccccc3)C2)nc(Nc2ccccc2)n1 (stereo not drawn)	-3	-12	-6	3	3	-1	.	.	.
CCOc1ccccc1NC(=O)C(NCCc1ccc(OC)cc1)c1ccccc1 (stereo not drawn)	-5	3	2	-5	1	3	.	.	.
C=CCON1C(=O)C(=O)N(OCC=C)[C@H]2CCCC[C@H]21	.	-7	2	81*	2	2	5	-26	0
C=CCNC(=S)N1N=C(c2ccco2)CC1c1ccco1 (stereo not drawn)	5	7	-3	17*	-3	3	2	-8	7
O=[N+]([O-])c1ccc2c(c1)nc1n2CCN(c2ccccc2)C1	-1	-2	2	17*	1	-2	0	-1	7
CC(=O)N(C)c1ccc(N=Cc2cc3c(cc2[N+](=O)[O-])OCO3)cc1	.	37*	-7	43*	3	36*	7	-33	51*
Cc1cccc2cc(CN(Cc3ccc(F)cc3)C(=O)N3CCOCC3)c(=O)[nH]c12	2	-3	2	14*	1	-2	0	-1	-13
CCCn1c(NC(=O)c2ccccc2)nc2ccccc21	-1	-8	2	19*	-1	.	-3	13	24*
CN(C)CCNC(=O)c1cccc(-c2cccc3nncn23)c1	1	-4	-7	55*	-1	0	-1	4	1
SMILES	NSD2 HMT inh	TDP2 inh	MBD2 inh	LEDGF integ inh	UHRF1 binding	CASP6 VEID inh	IN multimer up	TRFRET interf	IN-LEDGF confirm
COc1ccc(S(=O)(=O)N2CCCC(C(=O)NCC3CCCO3)C2)cc1Cl (stereo not drawn)	-2	-7	-1	-2	2	-4	.	.	.
Cc1cc(NC(=O)CCCS(=O)(=O)c2nc(-c3cccs3)cc(C(F)(F)F)n2)no1	-2	1	-3	19*	0	2	-1	5	2
CC1CCCCN1CCNC(=O)Cn1nc(-c2ccccc2)ccc1=O (stereo not drawn)	.	-7	-1	-1	-3	-5	.	.	.
O=C(CSc1nccc(=O)[nH]1)N1N=C2/C(=C/c3ccco3)CCCC2C1c1ccco1 (stereo not drawn)	32	-4	10	37*	14	21	2	-9	19*
O=C(CSc1nnc(-c2ccco2)c(-c2ccco2)n1)Nc1ccccc1	11	-7	11	38*	41*	.	3	-15	55*
Cc1onc(NC(=O)NC(=O)c2c(Cl)cccc2Cl)c1Br	10	-8	7	-5	2	-1	.	.	.
CN1C(=O)c2cc(NC(=O)c3ccccc3)ccc2OC[C@@H]2O[C@@H](CC(=O)NCC3CC3)CC[C@@H]21	.	.	.	.	.	-1	.	.	.
S=c1[nH]nc(-c2ccccc2)n1/N=C/C=C/c1ccco1	6	3	0	14*	2	13	1	-5	16*
O=C(Cn1cc(COc2cc(F)cc(F)c2)nn1)c1ccc(O)cc1	.	-8	-3	2	8	5	.	.	.
COC(=O)CSc1nnnn1-c1cccc2ccccc12	-3	23	3	23*	-1	2	-1	5	2
CC(=O)Nc1ccc(-c2ccnc3c2CC(C(=O)Nc2cccc(N(C)C)c2)O3)cc1 (stereo not drawn)	4	0	-3	24*	-2	4	2	-8	-6
CCCCOc1ccc(C(=O)N/C(=C\c2ccc([N+](=O)[O-])cc2)C(=O)OCc2ccco2)cc1	-1	1	7	21*	-2	.	0	-1	-2
